Compound activity (PubChem BioAssay)
Yeast eIF2B: eIF2B (yeast) activity modulation; S. cerevisiae eIF2B-epsilon R284H, GCN4-lacZ luminescence; inhibition, % at 25 µM (by protocol); 27,000 compounds, 0.91% hits; AID 688;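 active means mutant luminescence inhibited past about 50% while wild type luminescence and mutant growth stay under set limits, limit read from the data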
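System: Yeast eIF2B-epsilon R284H mutant carrying GCN4–beta-galactosidase fusion | Read-out basis: Percent inhibition, luminescence and growth | Compound: 25 µM single dose | Times: 16 h at 30 °C exposure | Measured by: Luminescence and A595 | Buffer or medium: YPD medium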
Yeast tox: Inhibits yeast growth, turbidity readout; growth inhibition, % at 25 µM (by protocol); 30,000 compounds, 0.3% hits; S. cerevisiae wild-type growth, A595 turbidity, 16 h;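 active means mutant and wild-type yeast strains alike exhibit over 30% growth inhibition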
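system = S. cerevisiae wild-type or eIF2Bepsilon-R284H mutant strain | buffer or medium = YPD medium | dosing = one dose, 25 µM compound, 0.2% DMSO | schedule = 16 h at 30 °C | measured by = A595 turbidity | evaluation = growth inhibition (%) versus cell controls and blanks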
Each line names hits and unclear results; the compound was inactive in the other large screens. A selection: hits, their analogues and other compounds. The true share with any hit is near 1.1%.

O=C(Nc1ccccc1)C1CCN(C(=O)c2ccccc2)CC1	none
CSc1ccccc1C(=O)NCC1CCCO1 (stereo not drawn)	none (no result: Yeast eIF2B)
O=C(Cc1ccc(F)cc1)N(c1ccc(F)cc1)C1C=CS(=O)(=O)C1 (stereo not drawn)	none
COc1ccccc1NC(=O)Oc1ccc(C(C)=O)cc1	none
CCCC(=O)N1CCN(C2=NS(=O)(=O)c3ccccc32)CC1	none
Cc1ccc(CN(CC2CCCO2)C(=O)CN2C(=O)C(C(C)C)Oc3ccccc32)o1 (stereo not drawn)	Yeast eIF2B 58.9
O=C(CCl)Nc1cc(-c2ccccc2)nn1-c1ccccc1	Yeast tox 59.3 (no result: Yeast eIF2B)
COC(=O)C(CC(=O)c1ccc(Br)cc1)n1ccnc1 (stereo not drawn)	Yeast tox 33.5
Cc1ccc(NC(=O)CSC2=C(C#N)C(c3ccco3)C3=C(CCCC3=O)N2)cc1 (stereo not drawn)	none
COc1ccc(Nc2nc(N3CCCCC3)nc3ccccc23)c(OC)c1	none
O=C(CSCc1cccc(Cl)c1)N1CCN(Cc2ccc3c(c2)OCO3)CC1	none
COCCCNC(=O)CSC1=Nc2ccccc2C2=NC(CC(=O)NCc3ccccc3)C(=O)N12 (stereo not drawn)	none
Cc1nn2c(C)c(C(=O)Nc3ccccc3)cnc2c1C#N	Yeast tox inconclusive
CCOc1ccc(N(C(C)=O)c2nc(C)cc(C)c2C#N)cc1	none
CC(C)(C)NS(=O)(=O)c1ccc(OCC(=O)NCCC2=CCCCC2)cc1	none (no result: Yeast eIF2B)
Cc1cccc(C(=O)Nc2cccc(C(=O)N3CCOCC3)c2)c1	none
Cn1c(=O)[nH]c(=O)c2c1nc(SCC(O)CO)n2Cc1ccccc1Cl (stereo not drawn)	Yeast eIF2B 60.9
COc1cc(C(=S)N2CCCC2)cc(OC)c1O	Yeast eIF2B 56.8
Brc1cccc(CN2CCCCCCC2)c1	none
COc1ccc(C(=O)COC(=O)c2ccc(OC)c(OC)c2)cc1OC	none
COc1ccc(C(=S)N2CCNCC2)cc1	none
C=CCOC(=O)C1=C(C)Nc2ncnn2C1c1cccs1 (stereo not drawn)	none
Cc1cc2c(cc1C)CSC(c1ccccc1O)SC2	Yeast tox 80.7 (no result: Yeast eIF2B)
Cc1cc(=O)[nH]c(N=N/C(=N/Nc2ccc(O)cc2)c2ccccc2)n1	Yeast eIF2B 50.3
Cc1nnc(N2CCN(C)CC2)c2nn(-c3ccc(Cl)cc3)c(C)c12	none
COc1ccccc1NC(=S)NNC(=O)c1ccccc1	Yeast eIF2B 58.4
O=C(COc1ccc(-c2ccccc2)cc1)N1CCN(S(=O)(=O)Cc2ccccc2)CC1	none
COc1ccc(OC)c(C(=O)COC(=O)c2ccccc2O)c1	none
Cc1ccc(C)c(N2CCN(S(=O)(=O)c3ccc4[nH]c(=O)c(=O)[nH]c4c3)CC2)c1	Yeast eIF2B 57.2
CC(NC(=O)C1CCCN(C(=O)N(C)C)C1)c1ccccc1 (stereo not drawn)	none
O=C(N1CCOCC1)N1CCN(C(=O)N2CCOCC2)CC1	none
Cc1ccc(-c2cc(NC(=O)CCl)n(-c3ccccc3)n2)cc1	Yeast tox inconclusive
CC1(C)CC2CC(C)(CN2C(=O)COC(=O)c2ccc(Cl)c(N)c2)C1 (stereo not drawn)	none (no result: Yeast eIF2B)
C=CCOC(=O)C1=C(C)Nc2nc3ccccc3n2C1c1ccncc1 (stereo not drawn)	Yeast eIF2B 63.1
COc1ccc(N/C=C(\C#N)c2nc3ccccc3n2C)c(OC)c1	Yeast eIF2B 58.5
COc1cc(S(=O)(=O)N2CCN=C2c2ccccc2)ccc1F	Yeast tox inconclusive
Cc1[nH][nH]c(=O)c1C(c1ccc(-c2ccc(Cl)c(Cl)c2)o1)c1c(C)[nH][nH]c1=O	Yeast tox 45.8
CCC(CC)C(=O)N=C1SC2CS(=O)(=O)CC2N1CCc1ccc(OC)cc1 (stereo not drawn)	none
c1ccc(N(c2ccccc2)c2nc(N3CCCC3)nc(-n3ccnc3)n2)cc1	none
Cc1ccc(-c2nc3cc(C)ccc3o2)cc1	none
Cc1ccc(-c2nn3c(C)nnc3c3ccccc23)cc1S(=O)(=O)N(C)CCO	none
